Source: ChEMBL document CHEMBL1136006, “New PET imaging agent for the serotonin transporter: [(18)F]ACF (2-[(2-amino-4-chloro-5-fluorophenyl)thio]-N,N-dimethyl-benzenmethanamine)” (J Med Chem, 2002)

Columns and labels:
Rattus norvegicus [1] = species on record: Rattus norvegicus; assay: Ratio of regional brain distribution of [18F]-ACF radiolabeled compound in rat cortex to that of cerebellum after 120 min; format: ADME, organism-based; settings: in vivo, 2 h
Summary of the method: (§1)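 Rats, three per time point, given 30 μCi tracer in 0.2 mL saline into femoral vein under ether anesthesia; killed at 2, 30, 60, 120 or 240 min. Cortex, striatum, hippocampus, cerebellum, hypothalamus and rest of brain dissected, weighed, counted; % dose/g against diluted initial dose, then each region divided by cerebellum. Average of three rats ± SD.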

Rattus norvegicus [2] = species on record: Rattus norvegicus; assay: Regional brain distribution of [18F]ACF radiolabeled compound in rat remainder (rest of brain) after 2 min; format: ADME, organism-based; settings: in vivo
Summary of the method: (§2)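 Rats (three per group) under ether anesthesia got 30 μCi tracer in 0.2 mL saline into the femoral vein and were killed by cardiac excision at the stated time. Cortex, striatum, hippocampus, cerebellum, hypothalamus and the rest of brain were dissected, weighed and gamma counted. %dose/g was taken against counts of a diluted initial dose. Regional ratios are each region's %dose/g over cerebellum's. Mean ± SD.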

Rattus norvegicus [3] = species on record: Rattus norvegicus; assay: Regional brain distribution of [18F]-ACF radiolabeled compound in rat hippocampus after 30 min; format: ADME, organism-based; settings: in vivo, 0.5 h; summary of the method: as §2
Rattus norvegicus [4] = species on record: Rattus norvegicus; assay: Organ distribution of [18F]ACF radiolabeled compound in rat spleen after 2 min; format: ADME, organism-based; settings: in vivo
Summary of the method: (§3)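 Rats, three per time point, under ether anesthesia; 30 μCi tracer in 0.2 mL saline injected into femoral vein. Sacrificed by cardiac excision under ether at 2, 30, 60, 120 or 240 min. Organs removed, weighed and counted; % dose/organ calculated against counts of 1% of initial dose counted at the same time. Average of three rats ± SD.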

Rattus norvegicus [5] = species on record: Rattus norvegicus; assay: Organ distribution of [18F]-ACF radiolabeled compound in rat kidney after 60 min; format: ADME, organism-based; settings: in vivo, 1 h
Summary of the method: (§4)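 Under ether anesthesia, 30 μCi no-carrier-added tracer in 0.2 mL saline injected into the femoral vein. Rats killed by cardiac excision at the stated time. Organs were removed, weighed and counted; % dose/organ was calculated against counts of a 1% initial-dose standard. Three rats per time, average ± SD.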

Rattus norvegicus [6] = species on record: Rattus norvegicus; assay: Regional brain distribution of [18F]-ACF radiolabeled compound in rat remainder (rest of brain) after 30 min; format: ADME, organism-based; settings: in vivo, 0.5 h; summary of the method: as §2
Rattus norvegicus [7] = species on record: Rattus norvegicus; assay: Ratio of regional brain distribution of [18F]ACF radiolabeled compound in rat cortex to that of cerebellum after 60 min; format: ADME, organism-based; settings: in vivo, 1 h; summary of the method: as §2
Rattus norvegicus [8] = species on record: Rattus norvegicus; assay: Organ distribution of [18F]ACF radiolabeled compound in rat heart after 2 min; format: ADME, organism-based; settings: in vivo; summary of the method: as §3
Rattus norvegicus [9] = species on record: Rattus norvegicus; assay: Ratio of regional brain distribution of [18F]-ACF radiolabeled compound in rat striatum to that of cerebellum after 240 min; format: ADME, organism-based; settings: in vivo, 4 h; summary of the method: as §2
Rattus norvegicus [10] = assay: Ratio of effect of pretreatment with (+)-McN5652 with a dose of 2 mg/kg (i.v.) on specific binding of [18F]-ACF in rat brain hippocampus to that of cerebellum; format: ADME, organism-based; design: dose 2 mg/kg, route intravenous; settings: in vivo, iv
Summary of the method: (§5)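 Rats (three per point) pretreated iv with competing drug at 2 mg/kg or saline (control) 5 min before iv [18F]ACF (50 μCi). At 1 h post tracer, brain regions (cortex, striatum, hippocampus, cerebellum, hypothalamus, remainder) dissected, weighed, counted as % dose/g and expressed as ratio to cerebellum. Average ± SD; ANOVA with Dunnett's test vs saline controls, p < 0.05.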

Rattus norvegicus [11] = species on record: Rattus norvegicus; assay: Ratio of regional brain distribution of [18F]ACF radiolabeled compound in rat cerebellum to that of cerebellum after 240 min; format: ADME, organism-based; settings: in vivo, 4 h; summary of the method: as §2
Rattus norvegicus [12] = species on record: Rattus norvegicus; assay: Ratio of regional brain distribution of [18F]-ACF radiolabeled compound in rat hippocampus to that of cerebellum after 2 min; format: ADME, organism-based; settings: in vivo; summary of the method: as §1
Rattus norvegicus [13] = assay: Effect of pretreatment with (+)-McN5652 with a dose of 2 mg/kg (i.v.) on specific binding of [18F]ACF in rat brain remainder; dose/g; format: ADME, organism-based; design: dose 2 mg/kg, route intravenous; settings: in vivo, iv
Summary of the method: (§6)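 Rats pretreated iv with drug (2 mg/kg) or saline 5 min before iv [18F]ACF (50 μCi). Sacrificed 1 h after tracer. Brain regions were dissected, weighed and counted, and % dose/g was calculated against a diluted initial dose. Drug-treated rats were compared with saline controls by ANOVA/Dunnett's test (p<0.05). Three rats per point, average ± SD.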

Rattus norvegicus [14] = assay: Ratio of effect of pretreatment with methylphenidate with a dose of 2 mg/kg (i.v.) on specific binding of [18F]ACF in rat brain striatum to that of cerebellum; format: ADME, organism-based; design: dose 2 mg/kg, route intravenous; settings: in vivo, iv; summary of the method: as §5
Rattus norvegicus [15] = species on record: Rattus norvegicus; assay: Organ distribution of [18F]ACF radiolabeled compound in rat kidney after 30 min; format: ADME, organism-based; settings: in vivo, 0.5 h; summary of the method: as §3
Rattus norvegicus [16] = species on record: Rattus norvegicus; assay: Organ distribution of [18F]-ACF radiolabeled compound in rat skin after 240 min; format: ADME, organism-based; settings: in vivo, 4 h; summary of the method: as §4
Rattus norvegicus [17] = species on record: Rattus norvegicus; assay: Regional brain distribution of [18F]ACF radiolabeled compound in rat cortex after 30 min; format: ADME, organism-based; settings: in vivo, 0.5 h; summary of the method: as §2
Rattus norvegicus [18] = species on record: Rattus norvegicus; assay: Organ distribution of [18F]ACF radiolabeled compound in rat blood after 240 min; format: ADME, organism-based; settings: in vivo, 4 h; summary of the method: as §3
Rattus norvegicus [19] = assay: Ratio of effect of pretreatment with methylphenidate with a dose of 2 mg/kg (i.v.) on specific binding of [18F]ACF in rat brain cerebellum to that of cerebellum; format: ADME, organism-based; design: dose 2 mg/kg, route intravenous; settings: in vivo, iv; summary of the method: as §5
Rattus norvegicus [20] = species on record: Rattus norvegicus; assay: Ratio of regional brain distribution of [18F]-ACF radiolabeled compound in rat cerebellum to that of cerebellum after 2 min; format: ADME, organism-based; settings: in vivo; summary of the method: as §1
Rattus norvegicus [21] = species on record: Rattus norvegicus; assay: Organ distribution of [18F]-ACF radiolabeled compound in rat muscle after 60 min; format: ADME, organism-based, Muscle tissue; settings: in vivo, 1 h; summary of the method: as §4
Rattus norvegicus [22] = species on record: Rattus norvegicus; assay: Regional brain distribution of [18F]-ACF radiolabeled compound in rat remainder (rest of brain) after 240 min; format: ADME, organism-based; settings: in vivo, 4 h; summary of the method: as §2
Rattus norvegicus [23] = species on record: Rattus norvegicus; assay: Organ distribution of [18F]-ACF radiolabeled compound in rat skin after 30 min; format: ADME, organism-based; settings: in vivo, 0.5 h; summary of the method: as §4
Rattus norvegicus [24] = species on record: Rattus norvegicus; assay: Ratio of regional brain distribution of [18F]ACF radiolabeled compound in rat hypothalamus to that of cerebellum after 120 min; format: ADME, organism-based; settings: in vivo, 2 h; summary of the method: as §2
Rattus norvegicus [25] = species on record: Rattus norvegicus; assay: Organ distribution of [18F]-ACF radiolabeled compound in rat lung after 2 min; format: ADME, organism-based; settings: in vivo; summary of the method: as §4
Rattus norvegicus [26] = species on record: Rattus norvegicus; assay: Ratio of regional brain distribution of [18F]ACF radiolabeled compound in rat striatum to that of cerebellum after 30 min; format: ADME, organism-based; settings: in vivo, 0.5 h; summary of the method: as §2
Rattus norvegicus [27] = species on record: Rattus norvegicus; assay: Ratio of regional brain distribution of [18F]ACF radiolabeled compound in rat hypothalamus to that of cerebellum after 240 min; format: ADME, organism-based; settings: in vivo, 4 h; summary of the method: as §2
Rattus norvegicus [28] = assay: Effect of pretreatment with nisoxatine with a dose of 2 mg/kg (i.v.) on specific binding of [18F]ACF in rat brain striatum; format: ADME, organism-based; design: dose 2 mg/kg, route intravenous; settings: in vivo, iv; summary of the method: as §6
Rattus norvegicus [29] = assay: Ratio of effect of pretreatment with nisoxatine with a dose of 2 mg/kg (i.v.) on specific binding of [18F]ACF in rat brain cerebellum to that of cerebellum; format: ADME, organism-based; design: dose 2 mg/kg, route intravenous; settings: in vivo, iv; summary of the method: as §5
Rattus norvegicus [30] = assay: Effect of pretreatment with methylphenidate with a dose of 2 mg/kg (i.v.) on specific binding of [18F]-ACF in rat brain striatum; format: ADME, organism-based; design: dose 2 mg/kg, route intravenous; settings: in vivo, iv; summary of the method: as §6
Rattus norvegicus [31] = species on record: Rattus norvegicus; assay: Ratio of regional brain distribution of [18F]ACF radiolabeled compound in rat remainder to that of cerebellum after 60 min; format: ADME, organism-based; settings: in vivo, 1 h; summary of the method: as §2
Rattus norvegicus [32] = species on record: Rattus norvegicus; assay: Ratio of regional brain distribution of [18F]ACF radiolabeled compound in rat cortex to that of cerebellum after 2 min; format: ADME, organism-based; settings: in vivo; summary of the method: as §2
Rattus norvegicus [33] = species on record: Rattus norvegicus; assay: Regional brain distribution of [18F]ACF radiolabeled compound in rat striatum after 120 min; format: ADME, organism-based; settings: in vivo, 2 h
Summary of the method: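 Rats (3 per group) under ether anaesthesia received 30 μCi tracer in 0.2 mL saline into the femoral vein. Killed by cardiac excision under ether at the set time. Striatum and other brain regions dissected, weighed and gamma-counted. % dose/g calculated against counts of a diluted 1% initial-dose standard. Values given as average ± SD of three rats.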

Rattus norvegicus [34] = species on record: Rattus norvegicus; assay: Ratio of regional brain distribution of [18F]ACF radiolabeled compound in rat cortex to that of cerebellum after 30 min; format: ADME, organism-based; settings: in vivo, 0.5 h; summary of the method: as §2

Structure (SMILES): CN(C)Cc1ccccc1Sc1cc(F)c(Cl)cc1N
- Ratio (Rattus norvegicus [1]): 1.77
- Dose/g (Rattus norvegicus [2]): 1.69%
- Dose/g (Rattus norvegicus [3]): 0.7%
- Dose/g (Rattus norvegicus [4]): 0.64 % dose/organ
- Dose/g (Rattus norvegicus [5]): 1.38 % dose/organ
- Dose/g (Rattus norvegicus [6]): 0.67%
- Ratio (Rattus norvegicus [7]): 2.1
- Dose/g (Rattus norvegicus [8]): 1.69 % dose/organ
- Ratio (Rattus norvegicus [9]): 2.35
- Ratio (Rattus norvegicus [10]): 1.93
- Ratio (Rattus norvegicus [11]): 1
- Ratio (Rattus norvegicus [12]): 1.24
- Dose/g (Rattus norvegicus [13]): 0.23%
- Ratio (Rattus norvegicus [14]): 2.75
- Dose/g (Rattus norvegicus [15]): 2.64 % dose/organ
- Dose/g (Rattus norvegicus [16]): 1.53 % dose/organ
- Dose/g (Rattus norvegicus [17]): 0.62%
- Dose/g (Rattus norvegicus [18]): 2.33 % dose/organ
- Ratio (Rattus norvegicus [19]): 1
- Ratio (Rattus norvegicus [20]): 1
- Dose/g (Rattus norvegicus [21]): 7.69 % dose/organ
- Dose/g (Rattus norvegicus [22]): 0.03%
- Dose/g (Rattus norvegicus [23]): 6.51 % dose/organ
- Ratio (Rattus norvegicus [24]): 3.23
- Dose/g (Rattus norvegicus [25]): 14.9 % dose/organ
- Ratio (Rattus norvegicus [26]): 2.06
- Ratio (Rattus norvegicus [27]): 2.37
- Dose/g (Rattus norvegicus [28]): 0.47%
- Ratio (Rattus norvegicus [29]): 1
- Dose/g (Rattus norvegicus [30]): 0.47%
- Ratio (Rattus norvegicus [31]): 2.56
- Ratio (Rattus norvegicus [32]): 1.84
- Dose/g (Rattus norvegicus [33]): 0.15%
- Ratio (Rattus norvegicus [34]): 1.69
